From ChEMBL document CHEMBL1687848, “In vitro effect of qnrA1, qnrB1, and qnrS1 genes on fluoroquinolone activity against isogenic Escherichia coli isolates with mutations in gyrA and parC” (2011)

Experiments:
Format in all cases: functional
Escherichia coli [1] = assay: Antibacterial activity against qnrA gene expressing Escherichia coli ATCC 25922 harboring GyrA S83L mutant and pBK-QnrA1 assessed as resistant colonies recovered one step below mutant prevention concentration
Outline: (§1)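 Resistant colonies recovered from Mueller-Hinton plates one concentration step below the MPC for each fluoroquinolone were retested for MIC. Mutants taken from plated concentrations closest to the MPC had the QRDRs of gyrA and parC analysed.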

Escherichia coli [2] = assay: Antibacterial activity against qnrB gene expressing Escherichia coli ATCC 25922 harboring GyrA S83L mutant and pBK-QnrB1 by broth microdilution method
Escherichia coli [3] = assay: Antibacterial activity against Escherichia coli ATCC 25922 assessed as earliest time required to resistant colonies visible one step below mutant prevention concentration
Escherichia coli [4] = assay: Antibacterial activity against Escherichia coli ATCC 25922 harboring GyrA S83L mutant by broth microdilution method
Escherichia coli [5] = assay: Antibacterial activity against qnrS gene expressing Escherichia coli ATCC 25922 harboring GyrA S83L mutant and pBK-QnrS1 assessed as earliest time required to resistant colonies visible one step below mutant prevention concentration
Escherichia coli [6] = assay: Antibacterial activity against Escherichia coli ATCC 25922 expressing qnrA gene and pBK-QnrA1 assessed as earliest time required to resistant colonies visible one step below mutant prevention concentration
Escherichia coli [7] = assay: Antibacterial activity against Escherichia coli ATCC 25922 harboring GyrA S83L mutant assessed as mutant prevention concentration
Escherichia coli [8] = assay: Antibacterial activity against qnrA gene expressing Escherichia coli ATCC 25922 harboring ParC S80R mutant and pBK-QnrA1 by broth microdilution method
Escherichia coli [9] = assay: Antibacterial activity against Escherichia coli ATCC 25922 expressing qnrA gene and pBK-QnrA1 assessed as mutant prevention concentration
Escherichia coli [10] = assay: Antibacterial activity against Escherichia coli ATCC 25922 expressing qnrA gene and pBK-QnrA1 by broth microdilution method
Escherichia coli [11] = assay: Antibacterial activity against qnrA gene expressing Escherichia coli ATCC 25922 harboring ParC S80R mutant, ParC S80R mutant and pBK-QnrA1 by broth microdilution method
Escherichia coli [12] = assay: Antibacterial activity against qnrS gene expressing Escherichia coli ATCC 25922 harboring GyrA S83L mutant and pBK-QnrS1 assessed as mutant prevention concentration
Escherichia coli [13] = assay: Antibacterial activity against Escherichia coli ATCC 25922 expressing qnrB gene and pBK-QnrB1 by broth microdilution method
Escherichia coli [14] = assay: Antibacterial activity against Escherichia coli ATCC 25922 assessed as mutant prevention concentration
Escherichia coli [15] = assay: Antibacterial activity against Escherichia coli ATCC 25922 harboring GyrA S83L mutant and ParC S80R mutant by broth microdilution method
Escherichia coli [16] = assay: Antibacterial activity against Escherichia coli ATCC 25922 harboring ParC S80R mutant by broth microdilution method
Escherichia coli [17] = assay: Antibacterial activity against qnrA gene expressing Escherichia coli ATCC 25922 harboring GyrA S83L mutant and pBK-QnrA1 assessed as earliest time required to resistant colonies visible one step below mutant prevention concentration
Escherichia coli [18] = assay: Antibacterial activity against qnrB gene expressing Escherichia coli ATCC 25922 harboring GyrA S83L mutant and pBK-QnrB1 assessed as mutant prevention concentration
Escherichia coli [19] = assay: Antibacterial activity against Escherichia coli ATCC 25922 expressing qnrS gene and pBK-QnrS1 assessed as earliest time required to resistant colonies visible one step below mutant prevention concentration
Escherichia coli [20] = assay: Antibacterial activity against qnrS gene expressing Escherichia coli ATCC 25922 harboring ParC S80R mutant and pBK-QnrS1 by broth microdilution method
Escherichia coli [21] = assay: Antibacterial activity against Escherichia coli ATCC 25922 harboring GyrA S83L mutant assessed as earliest time required to resistant colonies visible one step below mutant prevention concentration
Escherichia coli [22] = assay: Antibacterial activity against qnrA gene expressing Escherichia coli ATCC 25922 harboring GyrA S83L mutant and pBK-QnrA1 assessed as mutant prevention concentration
Escherichia coli [23] = assay: Antibacterial activity against qnrB gene expressing Escherichia coli ATCC 25922 harboring ParC S80R mutant and pBK-QnrB1 by broth microdilution method
Escherichia coli [24] = assay: Antibacterial activity against Escherichia coli ATCC 25922 expressing qnrB gene and pBK-QnrB1 assessed as mutant prevention concentration
Escherichia coli [25] = assay: Antibacterial activity against qnrS gene expressing Escherichia coli ATCC 25922 harboring ParC S80R mutant, ParC S80R mutant and pBK-QnrS1 by broth microdilution method
Escherichia coli [26] = assay: Antibacterial activity against Escherichia coli ATCC 25922 by broth microdilution method
Escherichia coli [27] = assay: Antibacterial activity against Escherichia coli ATCC 25922 expressing qnrS gene and pBK-QnrS1 by broth microdilution method
Escherichia coli [28] = assay: Antibacterial activity against Escherichia coli ATCC 25922 expressing qnrS gene and pBK-QnrS1 assessed as mutant prevention concentration
Escherichia coli [29] = assay: Antibacterial activity against Escherichia coli ATCC 25922 harboring GyrA S83L mutant assessed as resistant colonies recovered one step below mutant prevention concentration; outline: as §1
Escherichia coli [30] = assay: Antibacterial activity against qnrA gene expressing Escherichia coli ATCC 25922 harboring GyrA S83L mutant and pBK-QnrA1 by broth microdilution method
Escherichia coli [31] = assay: Antibacterial activity against Escherichia coli ATCC 25922 assessed as resistant colonies recovered one step below mutant prevention concentration; outline: as §1
Escherichia coli [32] = assay: Antibacterial activity against qnrS gene expressing Escherichia coli ATCC 25922 harboring GyrA S83L mutant and pBK-QnrS1 by broth microdilution method
Escherichia coli [33] = assay: Antibacterial activity against qnrB gene expressing Escherichia coli ATCC 25922 harboring ParC S80R mutant, ParC S80R mutant and pBK-QnrB1 by broth microdilution method
Escherichia coli [34] = assay: Antibacterial activity against qnrB gene expressing Escherichia coli ATCC 25922 harboring GyrA S83L mutant and pBK-QnrB1 assessed as earliest time required to resistant colonies visible one step below mutant prevention concentration
Escherichia coli [35] = assay: Antibacterial activity against Escherichia coli ATCC 25922 expressing qnrB gene and pBK-QnrB1 assessed as earliest time required to resistant colonies visible one step below mutant prevention concentration
Escherichia coli [36] = assay: Antibacterial activity against qnrS gene expressing Escherichia coli ATCC 25922 harboring GyrA S83L mutant and pBK-QnrS1 assessed as resistant colonies recovered one step below mutant prevention concentration; outline: as §1

SMILES: C[C@H]1COc2c(N3CCN(C)CC3)c(F)cc3c(=O)c(C(=O)O)cn1c23.C[C@H]1COc2c(N3CCN(C)CC3)c(F)cc3c(=O)c(C(=O)O)cn1c23.O [LEVOFLOXACIN]
- MIC (Escherichia coli [1]): 2 µg/mL
- MBC (Escherichia coli [2]): 0.5 µg/mL
- MIC (Escherichia coli [2]): 0.25 µg/mL
- Time (Escherichia coli [3]): 48 h
- MBC (Escherichia coli [4]): 0.25 µg/mL
- MIC (Escherichia coli [4]): 0.125 µg/mL
- Time (Escherichia coli [5]): 96 h
- Time (Escherichia coli [6]): 24 h
- Activity (Escherichia coli [7]): 4 µg/mL
- MBC (Escherichia coli [8]): 0.5 µg/mL
- MIC (Escherichia coli [8]): 0.25 µg/mL
- Activity (Escherichia coli [9]): 8 µg/mL
- MBC (Escherichia coli [10]): 0.5 µg/mL
- MBC (Escherichia coli [11]): 4 µg/mL
- MIC (Escherichia coli [11]): 2 µg/mL
- Activity (Escherichia coli [12]): 16 µg/mL
- MBC (Escherichia coli [13]): 0.25 µg/mL
- Activity (Escherichia coli [14]): 2 µg/mL
- MBC (Escherichia coli [15]): 0.25 µg/mL
- MIC (Escherichia coli [15]): 0.25 µg/mL
- MBC (Escherichia coli [16]): 0.008 µg/mL
- Time (Escherichia coli [17]): 24 h
- Activity (Escherichia coli [18]): 16 µg/mL
- Time (Escherichia coli [19]): 24 h
- MBC (Escherichia coli [20]): 0.25 µg/mL
- MIC (Escherichia coli [20]): 0.25 µg/mL
- Time (Escherichia coli [21]): 24 h
- Activity (Escherichia coli [22]): 32 µg/mL
- MBC (Escherichia coli [23]): 0.5 µg/mL
- MIC (Escherichia coli [23]): 0.25 µg/mL
- Activity (Escherichia coli [24]): 4 µg/mL
- MBC (Escherichia coli [25]): 4 µg/mL
- MIC (Escherichia coli [25]): 4 µg/mL
- MBC (Escherichia coli [26]): 0.03 µg/mL
- MBC (Escherichia coli [27]): 0.5 µg/mL
- MIC (Escherichia coli [27]): 0.125 µg/mL
- Activity (Escherichia coli [28]): 4 µg/mL
- MIC (Escherichia coli [29]): 2 µg/mL
- MBC (Escherichia coli [30]): 0.5 µg/mL
- MIC (Escherichia coli [31]): 0.125 µg/mL
- MBC (Escherichia coli [32]): 2 µg/mL
- MBC (Escherichia coli [33]): 1 µg/mL
- Time (Escherichia coli [34]): 72 h
- Time (Escherichia coli [35]): 48 h
- MIC (Escherichia coli [36]): 4 µg/mL
